Tested on: HEK-293T
Assay: Multiplex assay against HEK293T;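 for Population Tubulin-Different-Phenotype (%): share of the cells with healthy nuclei that show this phenotype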
Format: toxicity, cell-based
Conditions: human
Summary of the method: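 Phenotypes for tubulin, mitochondrial mass and membrane permeability are expressed as per cents of healthy-nucleus cells. Cells were stained live at seeding with Hoechst33342, BioTracker Green Microtubule Cytoskeleton Dye, MitoTracker Red and Annexin V Alexa Fluor 680, then imaged after compound addition on a CQ1 microscope at 37°C and 5% CO2. Machine-learning gating in CellPathfinder separated Hoechst high-intensity objects from normal cells, divided normal cells by nuclear state (healthy, pyknosed, fragmented) and divided pyknosed cells into mitotic or apoptotic.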

[1] = 12 h, 1 µM, compound concentration 1 uM, replicate 1
[2] = 12 h, 1 µM, compound concentration 1 uM, replicate 2
[3] = 12 h, 10 µM, compound concentration 10 uM, replicate 1
[4] = 12 h, 10 µM, compound concentration 10 uM, replicate 2
[5] = 24 h, 1 µM, compound concentration 1 uM, replicate 1
[6] = 24 h, 1 µM, compound concentration 1 uM, replicate 2
[7] = 24 h, 10 µM, compound concentration 10 uM, replicate 1
[8] = 24 h, 10 µM, compound concentration 10 uM, replicate 2
[9] = 48 h, 1 µM, compound concentration 1 uM, replicate 1
[10] = 48 h, 1 µM, compound concentration 1 uM, replicate 2
[11] = 48 h, 10 µM, compound concentration 10 uM, replicate 1
[12] = 48 h, 10 µM, compound concentration 10 uM, replicate 2

COc1cc(-n2cnc3cc(-c4ccc(Cl)cc4)sc3c2=O)ccc1OCCN1CCCC1
Population Apoptotic (%) [1]: 59% | Population Fragmented Nuclei (%) [1]: 8% | Population Healthy Nuclei (%) [1]: 32% | Population Hoechst High Intensity Objects (%) [1]: 15% | Population Membrane Permeable-Phenotype (%) [1]: 1% | Population Mitochondria Different-Phenotype (%) [1]: 96% | Population Mitotic Cells (%) [1]: 40% | Population Normal (%) [1]: 84% | Population Pyknosed Nuclei (%) [1]: 58% | Population Tubulin-Different-Phenotype (%) [1]: 93% | Total Cell Count [1]: 212 | Population Apoptotic (%) [2]: 20% | Population Fragmented Nuclei (%) [2]: 5% | Population Healthy Nuclei (%) [2]: 40% | Population Hoechst High Intensity Objects (%) [2]: 4% | Population Membrane Permeable-Phenotype (%) [2]: 7% | Population Mitochondria Different-Phenotype (%) [2]: 42% | Population Mitotic Cells (%) [2]: 80% | Population Normal (%) [2]: 95% | Population Pyknosed Nuclei (%) [2]: 53% | Population Tubulin-Different-Phenotype (%) [2]: 60% | Total Cell Count [2]: 265 | Population Apoptotic (%) [3]: 57% | Population Fragmented Nuclei (%) [3]: 23% | Population Healthy Nuclei (%) [3]: 1% | Population Hoechst High Intensity Objects (%) [3]: 23% | Population Membrane Permeable-Phenotype (%) [3]: 0% | Population Mitochondria Different-Phenotype (%) [3]: 75% | Population Mitotic Cells (%) [3]: 42% | Population Normal (%) [3]: 76% | Population Pyknosed Nuclei (%) [3]: 74% | Population Tubulin-Different-Phenotype (%) [3]: 75% | Total Cell Count [3]: 285 | Population Apoptotic (%) [4]: 79% | Population Fragmented Nuclei (%) [4]: 16% | Population Healthy Nuclei (%) [4]: 15% | Population Hoechst High Intensity Objects (%) [4]: 4% | Population Membrane Permeable-Phenotype (%) [4]: 33% | Population Mitochondria Different-Phenotype (%) [4]: 58% | Population Mitotic Cells (%) [4]: 20% | Population Normal (%) [4]: 95% | Population Pyknosed Nuclei (%) [4]: 67% | Population Tubulin-Different-Phenotype (%) [4]: 66% | Total Cell Count [4]: 242 | Population Apoptotic (%) [5]: 72% | Population Fragmented Nuclei (%) [5]: 11% | Population Healthy Nuclei (%) [5]: 37% | Population Hoechst High Intensity Objects (%) [5]: 14% | Population Membrane Permeable-Phenotype (%) [5]: 1% | Population Mitochondria Different-Phenotype (%) [5]: 100% | Population Mitotic Cells (%) [5]: 27% | Population Normal (%) [5]: 85% | Population Pyknosed Nuclei (%) [5]: 50% | Population Tubulin-Different-Phenotype (%) [5]: 86% | Total Cell Count [5]: 207 | Population Apoptotic (%) [6]: 27% | Population Fragmented Nuclei (%) [6]: 4% | Population Healthy Nuclei (%) [6]: 61% | Population Hoechst High Intensity Objects (%) [6]: 2% | Population Membrane Permeable-Phenotype (%) [6]: 7% | Population Mitochondria Different-Phenotype (%) [6]: 52% | Population Mitotic Cells (%) [6]: 72% | Population Normal (%) [6]: 97% | Population Pyknosed Nuclei (%) [6]: 33% | Population Tubulin-Different-Phenotype (%) [6]: 66% | Total Cell Count [6]: 325 | Population Apoptotic (%) [7]: 73% | Population Fragmented Nuclei (%) [7]: 31% | Population Healthy Nuclei (%) [7]: 0% | Population Hoechst High Intensity Objects (%) [7]: 30% | Population Membrane Permeable-Phenotype (%) [7]: 0% | Population Mitochondria Different-Phenotype (%) [7]: 0% | Population Mitotic Cells (%) [7]: 26% | Population Normal (%) [7]: 69% | Population Pyknosed Nuclei (%) [7]: 68% | Population Tubulin-Different-Phenotype (%) [7]: 0% | Total Cell Count [7]: 277 | Population Apoptotic (%) [8]: 90% | Population Fragmented Nuclei (%) [8]: 20% | Population Healthy Nuclei (%) [8]: 22% | Population Hoechst High Intensity Objects (%) [8]: 7% | Population Membrane Permeable-Phenotype (%) [8]: 21% | Population Mitochondria Different-Phenotype (%) [8]: 68% | Population Mitotic Cells (%) [8]: 9% | Population Normal (%) [8]: 92% | Population Pyknosed Nuclei (%) [8]: 57% | Population Tubulin-Different-Phenotype (%) [8]: 48% | Total Cell Count [8]: 228 | Population Apoptotic (%) [9]: 53% | Population Fragmented Nuclei (%) [9]: 13% | Population Healthy Nuclei (%) [9]: 62% | Population Hoechst High Intensity Objects (%) [9]: 9% | Population Membrane Permeable-Phenotype (%) [9]: 5% | Population Mitochondria Different-Phenotype (%) [9]: 73% | Population Mitotic Cells (%) [9]: 46% | Population Normal (%) [9]: 90% | Population Pyknosed Nuclei (%) [9]: 23% | Population Tubulin-Different-Phenotype (%) [9]: 67% | Total Cell Count [9]: 312 | Population Apoptotic (%) [10]: 20% | Population Fragmented Nuclei (%) [10]: 4% | Population Healthy Nuclei (%) [10]: 79% | Population Hoechst High Intensity Objects (%) [10]: 3% | Population Membrane Permeable-Phenotype (%) [10]: 6% | Population Mitochondria Different-Phenotype (%) [10]: 21% | Population Mitotic Cells (%) [10]: 79% | Population Normal (%) [10]: 96% | Population Pyknosed Nuclei (%) [10]: 16% | Population Tubulin-Different-Phenotype (%) [10]: 57% | Total Cell Count [10]: 539 | Population Apoptotic (%) [11]: 76% | Population Fragmented Nuclei (%) [11]: 45% | Population Healthy Nuclei (%) [11]: 0% | Population Hoechst High Intensity Objects (%) [11]: 29% | Population Membrane Permeable-Phenotype (%) [11]: 0% | Population Mitochondria Different-Phenotype (%) [11]: 100% | Population Mitotic Cells (%) [11]: 23% | Population Normal (%) [11]: 70% | Population Pyknosed Nuclei (%) [11]: 54% | Population Tubulin-Different-Phenotype (%) [11]: 100% | Total Cell Count [11]: 270 | Population Apoptotic (%) [12]: 89% | Population Fragmented Nuclei (%) [12]: 21% | Population Healthy Nuclei (%) [12]: 28% | Population Hoechst High Intensity Objects (%) [12]: 10% | Population Membrane Permeable-Phenotype (%) [12]: 12% | Population Mitochondria Different-Phenotype (%) [12]: 73% | Population Mitotic Cells (%) [12]: 10% | Population Normal (%) [12]: 89% | Population Pyknosed Nuclei (%) [12]: 50% | Population Tubulin-Different-Phenotype (%) [12]: 38% | Total Cell Count [12]: 256

— ChEMBL document CHEMBL4689842, “EUbOPEN Chemogenomics Library wave 1” (2021)
